ChEMBL document CHEMBL1127752, “Synthesis and antitumor activity of novel mitomycin derivatives containing functional groups at the C-6-methyl position” (J Med Chem, 1994)

Legend:
HeLa = test: In vitro anticellular activity tested against HeLa S3 cells; format: functional, cell-based; settings: Homo sapiens
In short: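 HeLa S3 cells seeded on day 0, then exposed to drug for 1 h on day 1; anticellular activity determined by a previously described method.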

Mus musculus [1] = test: Effective dose that gave 50% inhibition of tumor growth was calculated towards sarcoma 180 cells which were inoculated subcutaneously to the axillary region of ddY mice; format: functional; settings: Mus musculus, 180, sc
In short: (§1)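 Sarcoma 180 cells implanted sc in the axillary region of ddY mice on day 0; compounds given iv on day 1. Tumor volume compared treated versus control (T/C). 50% growth-inhibitory dose calculated from the dose-response curve; optimal dose also recorded.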

CCRF S-180 [2] = test: Optimal dose towards sarcoma 180 cells, inoculated subcutaneously to the axillary region of ddY mice; format: functional, Mus musculus; in short: as §1
Mus musculus [3] = test: In vivo antitumor activity against lymphatic leukemia P388 cells sensitive to mitomycin C (MMC) was measured as maximal increase in life span of the treated mice at optimal dose of 50 mg/kg; format: functional
Mus musculus [4] = test: In vivo antitumor activity against lymphatic leukemia P388 cells resistant to mitomycin C (MMC) was measured as maximal increase in life span of the treated mice at optimal dose of 25 mg/kg; format: functional
Mus musculus [5] = test: In vivo antitumor activity against lymphatic leukemia P388 cells resistant to mitomycin C (MMC) was measured as maximal increase in life span of the treated mice at optimal dose of 46 mg/kg; format: functional
Mus musculus [6] = test: In vivo antitumor activity against lymphatic leukemia P388 cells sensitive to mitomycin C (MMC) was measured as maximal increase in life span of the treated mice at optimal dose of 3.1 mg/kg; format: functional
Mus musculus [7] = test: In vivo antitumor activity against lymphatic leukemia P388 cells resistant to mitomycin C (MMC) was measured as maximal increase in life span of the treated mice at optimal dose of 3.1 mg/kg; format: functional
Mus musculus [8] = test: In vivo antitumor activity against lymphatic leukemia P388 cells sensitive to mitomycin C (MMC) was measured as maximal increase in life span of the treated mice at optimal dose of 13 mg/kg; format: functional
Mus musculus [9] = test: In vivo antitumor activity against lymphatic leukemia P388 cells resistant to mitomycin C (MMC) was measured as maximal increase in life span of the treated mice at optimal dose of 1.6 mg/kg; format: functional
CCRF S-180 [10] = test: Tumor volume of sarcoma 180 cells which were inoculated […] to the axillary region of ddY mice, after treatment; format: functional, Mus musculus
Mus musculus [11] = test: In vivo antitumor activity against lymphatic leukemia P388 cells resistant to mitomycin C (MMC) was measured as maximal increase in life span of the treated mice at optimal dose of 50 mg/kg; format: functional

SMILES | IC50 (HeLa) [µM] | other results
CO[C@@]12[C@H](COC(N)=O)C3=C(C(=O)C(CSC(C)C)=C(N)C3=O)N1C[C@@H]1N[C@@H]12 | 5.4 | ED50 (Mus musculus [1]): 8.4 mg/kg; OD (CCRF S-180 [2]): 25 mg/kg; ILS at 50 mg/kg (Mus musculus [3]): 58%; ILS at 25 mg/kg (Mus musculus [4]): 30%
CO[C@@]12[C@H](COC(N)=O)C3=C(C(=O)C(CSc4ccccc4O)=C(N)C3=O)N1C[C@@H]1N[C@@H]12 | 2.2 | ED50 (Mus musculus [1]): 22 mg/kg; OD (CCRF S-180 [2]): 46 mg/kg; ILS at 46 mg/kg (Mus musculus [5]): > 67%
CO[C@@]12[C@H](COC(N)=O)C3=C(C(=O)C(CSCCO)=C(N)C3=O)N1C[C@@H]1N[C@@H]12 | > 100 | –
CO[C@@]12[C@H](COC(N)=O)C3=C(C(=O)C(CSc4nc5ccccc5o4)=C(N)C3=O)N1C[C@@H]1N[C@@H]12 | 5.1 | –
CO[C@@]12[C@H](COC(N)=O)C3=C(C(=O)C(CSc4ncccc4O)=C(N)C3=O)N1C[C@@H]1N[C@@H]12 | 0.19 | ED50 (Mus musculus [1]): 3.7 mg/kg; OD (CCRF S-180 [2]): 6.3 mg/kg; ILS at 3.1 mg/kg (Mus musculus [6]): 49%; ILS at 3.1 mg/kg (Mus musculus [7]): 26%
CO[C@@]12[C@H](COC(N)=O)C3=C(C(=O)C(CSc4ccccc4C(C)C)=C(N)C3=O)N1C[C@@H]1N[C@@H]12 | 27 | –
CO[C@@]12[C@H](COC(N)=O)C3=C(C(=O)C(CSCC4CC4)=C(N)C3=O)N1C[C@@H]1N[C@@H]12 | 1.1 | ED50 (Mus musculus [1]): 13 mg/kg; OD (CCRF S-180 [2]): 25 mg/kg; ILS at 13 mg/kg (Mus musculus [8]): 43%; ILS at 1.6 mg/kg (Mus musculus [9]): > 115%
CO[C@@]12[C@H](COC(N)=O)C3=C(C(=O)C(CSCC(O)CO)=C(N)C3=O)N1C[C@@H]1N[C@@H]12 (some centres undefined) | > 100 | –
CO[C@@]12[C@H](COC(N)=O)C3=C(C(=O)C(CO)=C(N)C3=O)N1C[C@@H]1N[C@@H]12 | > 29 | –
CO[C@@]12[C@H](COC(N)=O)C3=C(C(=O)C4=C(Nc5ccccc5SC4)C3=O)N1C[C@@H]1N[C@@H]12 | 0.31 | ED50 (Mus musculus [1]): 35 mg/kg; OD (CCRF S-180 [2]): 100 mg/kg; ILS at 13 mg/kg (Mus musculus [8]): 36%; ILS at 25 mg/kg (Mus musculus [4]): 48%
CO[C@@]12[C@H](COC(N)=O)C3=C(C(=O)C4=C(NCCSC4)C3=O)N1C[C@@H]1N[C@@H]12 | 1.3 | –
CO[C@@]12[C@H](COC(N)=O)C3=C(C(=O)C(CSC4=NCCS4)=C(N)C3=O)N1C[C@@H]1N[C@@H]12 | 0.82 | ED50 (Mus musculus [1]): 5.9 mg/kg; OD (CCRF S-180 [2]): 6.3 mg/kg; ILS at 3.1 mg/kg (Mus musculus [6]): 62%; ILS at 3.1 mg/kg (Mus musculus [7]): 64%
COCC1=C(N)C(=O)C2=C(C1=O)N1CC3C(N3C)[C@]1(OC)[C@@H]2COC(N)=O (some centres undefined) | > 100 | –
CO[C@@]12[C@H](COC(N)=O)C3=C(C(=O)C(C[S+]([O-])C(C)C)=C(N)C3=O)N1C[C@@H]1N[C@@H]12 (some centres undefined) | > 10 | –
CO[C@@]12[C@H](COC(N)=O)C3=C(C(=O)C(CSc4ccc(O)cc4)=C(N)C3=O)N1C[C@@H]1N[C@@H]12 | 116 | –
CCCCCCCCCCCCSCC1=C(N)C(=O)C2=C(C1=O)N1C[C@@H]3N[C@@H]3[C@]1(OC)[C@@H]2COC(N)=O | 5.5 | –
CO[C@@]12[C@H](COC(N)=O)C3=C(C(=O)C(CS(=O)(=O)C(C)C)=C(N)C3=O)N1C[C@@H]1N[C@@H]12 | > 10 | –
CO[C@@]12[C@H](COC(N)=O)C3=C(C(=O)C(CSc4ccccc4Br)=C(N)C3=O)N1C[C@@H]1N[C@@H]12 | 48 | –
CO[C@@]12[C@H](COC(N)=O)C3=C(C(=O)C(CSc4ncc[nH]4)=C(N)C3=O)N1C[C@@H]1N[C@@H]12 | 92 | –
CO[C@@]12[C@H](COC(N)=O)C3=C(C(=O)C(CSc4nnnn4C)=C(N)C3=O)N1C[C@@H]1N[C@@H]12 | 0.12 | –
COCC1=C(OC)C(=O)C2=C(C1=O)N1CC3NC3[C@]1(OC)[C@@H]2COC(N)=O (some centres undefined) | 0.12 | –
CO[C@@]12[C@H](COC(N)=O)C3=C(C(=O)C(CSc4nccn4C)=C(N)C3=O)N1C[C@@H]1N[C@@H]12 | 0.76 | –
CCSCC1=C(N)C(=O)C2=C(C1=O)N1C[C@@H]3N[C@@H]3[C@]1(OC)[C@@H]2COC(N)=O | 2.2 | –

SMILES | IC50 (HeLa) [µM] | other results
CO[C@@]12[C@H](COC(N)=O)C3=C(C(=O)C(CSC4OC(CO)C(O)C(O)C4O)=C(N)C3=O)N1C[C@@H]1N[C@@H]12 (some centres undefined) | 82 | –
COc1ccccc1SCC1=C(N)C(=O)C2=C(C1=O)N1C[C@@H]3N[C@@H]3[C@]1(OC)[C@@H]2COC(N)=O | 2.3 | –
COC(=O)CCSCC1=C(N)C(=O)C2=C(C1=O)N1C[C@@H]3N[C@@H]3[C@]1(OC)[C@@H]2COC(N)=O | 0.97 | T/C (CCRF S-180 [10]): 0.63 min; OD (CCRF S-180 [2]): 3.1 mg/kg; ILS at 3.1 mg/kg (Mus musculus [6]): 69%
CO[C@@]12[C@H](COC(N)=O)C3=C(C(=O)C(CSc4nc5ccccc5s4)=C(N)C3=O)N1C[C@@H]1N[C@@H]12 | 0.7 | ED50 (Mus musculus [1]): 36 mg/kg; OD (CCRF S-180 [2]): 50 mg/kg; ILS at 13 mg/kg (Mus musculus [8]): 40%; ILS at 50 mg/kg (Mus musculus [11]): 57%
CO[C@@]12[C@H](COC(N)=O)C3=C(C(=O)C(CSc4cccs4)=C(N)C3=O)N1C[C@@H]1N[C@@H]12 | 4.9 | ED50 (Mus musculus [1]): 29 mg/kg; OD (CCRF S-180 [2]): 46 mg/kg; ILS at 46 mg/kg (Mus musculus [5]): > 56%
COc1ccc(SCC2=C(N)C(=O)C3=C(C2=O)N2C[C@@H]4N[C@@H]4[C@]2(OC)[C@@H]3COC(N)=O)cc1 | 14 | –
COCC1=C(N)C(=O)C2=C(C1=O)N1CC3NC3[C@]1(OC)[C@@H]2COC(N)=O (some centres undefined) | 2.6 | –
CCCCOCC1=C(N)C(=O)C2=C(C1=O)N1C[C@@H]3N[C@@H]3[C@]1(OC)[C@@H]2COC(N)=O | 19 | –
CCCOCC1=C(N)C(=O)C2=C(C1=O)N1C[C@@H]3N[C@@H]3[C@]1(OC)[C@@H]2COC(N)=O | 5.3 | –
CO[C@@]12[C@H](COC(N)=O)C3=C(C(=O)C(CSc4nnc(C)s4)=C(N)C3=O)N1C[C@@H]1N[C@@H]12 | 1.1 | –
CO[C@@]12[C@H](COC(N)=O)C3=C(C(=O)C(CSCc4ccccc4)=C(N)C3=O)N1C[C@@H]1N[C@@H]12 | 2.2 | –
C=CCOCC1=C(N)C(=O)C2=C(C1=O)N1C[C@@H]3N[C@@H]3[C@]1(OC)[C@@H]2COC(N)=O | 5.5 | –
CO[C@@]12[C@H](COC(N)=O)C3=C(C(=O)C(CSc4ccccc4Cl)=C(N)C3=O)N1C[C@@H]1N[C@@H]12 | 7.3 | –
COCC1=C(N)C(=O)C2=C(C1=O)N1C[C@H]3[C@H](N3C)[C@]1(O)[C@H]2COC(N)=O (some centres undefined) | > 82 | –
CO[C@@]12[C@H](COC(N)=O)C3=C(C(=O)C(CSc4nc(C)cc(C)n4)=C(N)C3=O)N1C[C@@H]1N[C@@H]12 | 1.1 | OD (CCRF S-180 [2]): 6.3 mg/kg; ILS at 3.1 mg/kg (Mus musculus [6]): 50%
CO[C@@]12[C@H](COC(N)=O)C3=C(C(=O)C(COCc4ccccc4)=C(N)C3=O)N1C[C@@H]1N[C@@H]12 | 5.5 | –
CO[C@@]12[C@H](COC(N)=O)C3=C(C(=O)C(CSc4nc[nH]n4)=C(N)C3=O)N1C[C@@H]1N[C@@H]12 | 6.8 | –
CO[C@@]12[C@H](COC(N)=O)C3=C(C(=O)C(CSc4ccccc4)=C(N)C3=O)N1C[C@@H]1N[C@@H]12 | 1 | ED50 (Mus musculus [1]): 6.1 mg/kg; OD (CCRF S-180 [2]): 22 mg/kg; ILS at 50 mg/kg (Mus musculus [3]): 45%
CO[C@@]12[C@H](COC(N)=O)C3=C(C(=O)C(CSc4nnnn4-c4ccccc4)=C(N)C3=O)N1C[C@@H]1N[C@@H]12 | 0.27 | –
CO[C@@]12[C@H](COC(N)=O)C3=C(C(=O)C(CSc4ccccn4)=C(N)C3=O)N1C[C@@H]1N[C@@H]12 | 1.8 | –
CO[C@@]12[C@H](COC(N)=O)C3=C(C(=O)C(CSc4ccc([N+](=O)[O-])cc4)=C(N)C3=O)N1C[C@@H]1N[C@@H]12 | 0.78 | –
CO[C@@]12[C@H](COC(N)=O)C3=C(C(=O)C(CSc4ccc(Cl)cc4)=C(N)C3=O)N1C[C@@H]1N[C@@H]12 | 53 | –
COC1=C(C)C(=O)C2=C(C1=O)[C@@H](COC(N)=O)[C@@]1(OC)[C@H]3N[C@H]3CN21 [MITOMYCIN A] | 0.0024 | –
